Data as given in ChEMBL document CHEMBL1140689, “Benzyl amide-ketoacid inhibitors of HIV-integrase” (Bioorg Med Chem Lett, 2007).

Tested on: Human immunodeficiency virus 1
Test: Antiviral activity against luciferase containing HIV1 NL4-3 virus in MT2 cells
Type: functional, organism-based
Settings: Human immunodeficiency virus 1, NL4-3, MT2
CC1(C)OC(=O)/C(=C/C(=O)NCc2ccc(F)cc2)O1 gave an EC50 of 1200 nM.
For O=C(/C=C(\O)C(=O)O)NCc1ccc(F)cc1, the EC50 was 5900 nM.
For CN(Cc1ccc(F)cc1)C(=O)/C=C(\O)C(=O)O, the EC50 was 600 nM.

Target: not listed separately
Test: Inhibition of HIV1 recombinant integrase
Set-up: species or system Human immunodeficiency virus 1
Settings: not given
Method in brief: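 Strand-transfer scintillation proximity readout. 5 pmol biotin-labeled substrate DNA bound to 100 μg streptavidin SPA beads. Recombinant integrase (0.26 ng) loaded onto the beads for 90 min at 37 °C, and unbound enzyme washed off. Inhibitors then added with 0.1 fmol 33P-labeled target DNA. Reaction stopped with EDTA (10 mM final). Integration measured as scintillation CPM.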
Cc1ccccc1CNC(=O)/C=C(\O)C(=O)O showed an IC50 of 1300 nM.
For O=C(/C=C(\O)C(=O)O)NCc1cc(F)cc(F)c1, the IC50 was 1700 nM.
O=C(/C=C(\O)C(=O)O)NCc1ccc([N+](=O)[O-])cc1 gave an IC50 of 2100 nM.
O=C(/C=C(\O)C(=O)O)NCc1cccc(Cl)c1Cl showed an IC50 of 200 nM.
In the case of O=C(/C=C(\O)C(=O)O)NCc1ccccc1, the IC50 is reported as 300 nM.
Compound O=C(/C=C(\O)C(=O)O)NCc1cccc(F)c1 has an IC50 of 1200 nM.
With O=C(/C=C(\O)C(=O)O)NCc1ccc(F)cc1 the IC50 was 200 nM.
Compound CN(Cc1ccc(F)cc1)C(=O)/C=C(\O)C(=O)O has an IC50 of 110 nM.
Compound O=C(/C=C(\O)C(=O)O)NCc1cccc(Cl)c1 has an IC50 of 600 nM.
With CC(C)(C)c1ccc(CNC(=O)/C=C(\O)C(=O)O)cc1 the IC50 was 180000 nM.
Compound COc1ccc(CNC(=O)/C=C(\O)C(=O)O)c(OC)c1 has an IC50 of 7500 nM.
COc1ccc(CNC(=O)/C=C(\O)C(=O)O)cc1Cl gave an IC50 of 300 nM.
Cc1ccc(CNC(=O)/C=C(\O)C(=O)O)cc1F showed an IC50 of 200 nM.
In the case of Cc1ccc(CNC(=O)/C=C(\O)C(=O)O)cc1, the IC50 is reported as 1400 nM.
Work on COc1ccccc1CNC(=O)/C=C(\O)C(=O)O yielded an IC50 of 500 nM.
C[C@@H](NC(=O)/C=C(\O)C(=O)O)c1ccccc1 showed an IC50 of over 300000 nM.
In the case of C[C@H](NC(=O)/C=C(\O)C(=O)O)c1ccccc1, the IC50 is reported as 24000 nM.
Compound COc1cccc(CNC(=O)/C=C(\O)C(=O)O)c1 has an IC50 of 2400 nM.
COc1ccc(CNC(=O)/C=C(\O)C(=O)O)cc1 showed an IC50 of 4200 nM.
O=C(/C=C(\O)C(=O)O)NCc1ccc(Cl)nc1 showed an IC50 of 700 nM.
O=C(/C=C(\O)C(=O)O)NCc1ccccc1F gave an IC50 of 1800 nM.
Work on CC(NC(=O)/C=C(\O)C(=O)O)c1ccc(F)cc1 (centres undefined) yielded an IC50 of 3000 nM.
Compound O=C(/C=C(\O)C(=O)O)NCc1ccccc1Cl has an IC50 of 1700 nM.
Compound O=C(/C=C(\O)C(=O)O)NCc1ccc(Cl)cc1 has an IC50 of 1100 nM.
In the case of O=C(/C=C(\O)C(=O)O)NCc1ccc(C(F)(F)F)cc1, the IC50 is reported as 9000 nM.
Work on Cc1cccc(CNC(=O)/C=C(\O)C(=O)O)c1 yielded an IC50 of 300 nM.
